From ChEMBL document CHEMBL3745687, “Synthesis and Biological Activity of 2-Methylene Analogues of Calcitriol and Related Compounds” (2015)
Activity calls are given as the source filed them. The rule behind the calls is not given here.

Assays:
[1] = molecular target: T1, Vitamin D3 receptor (Rattus norvegicus) (UniProt P13053); experiment: Ratio of 1alpha,25-dihydroxyvitamin D3 ED50 to compound ED50 for VDR-mediated 24-hydroxylase gene expression in rat ROS 17/2.8 cells after 16 hrs by luciferase reprter assay; assay type: cell-based
T1 sequence (whole entry): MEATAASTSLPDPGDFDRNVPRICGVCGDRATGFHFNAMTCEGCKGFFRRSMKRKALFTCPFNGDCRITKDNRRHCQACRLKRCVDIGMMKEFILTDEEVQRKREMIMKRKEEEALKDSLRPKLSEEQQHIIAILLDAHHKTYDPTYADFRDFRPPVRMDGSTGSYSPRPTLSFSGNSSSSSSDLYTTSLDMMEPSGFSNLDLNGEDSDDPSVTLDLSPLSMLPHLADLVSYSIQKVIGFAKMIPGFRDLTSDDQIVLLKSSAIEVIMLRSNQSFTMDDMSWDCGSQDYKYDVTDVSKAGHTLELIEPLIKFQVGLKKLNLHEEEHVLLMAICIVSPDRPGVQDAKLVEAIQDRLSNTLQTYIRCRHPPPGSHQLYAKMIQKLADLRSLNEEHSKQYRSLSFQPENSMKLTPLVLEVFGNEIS
How it was run: (§1)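 Rat osteosarcoma cells stably transfected with a 24-hydroxylase gene reporter plasmid; luciferase activity read across a dose range. ED50 is the concentration raising luciferase activity by 50%, taken from dose–response curves. Ratio line reports 1α,25-(OH)2D3 ED50 divided by analogue ED50.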

[2] = molecular target: T1, Vitamin D3 receptor (Rattus norvegicus); experiment: Induction of VDR transcriptional activity assessed as activation of 24-hydroxylase gene expression in rat ROS 17/2.8 cells after 16 hrs by luciferase reprter assay; assay type: cell-based; how it was run: as §1
[3] = molecular target: T1, Vitamin D3 receptor (Rattus norvegicus); experiment: Ratio of 1alpha,25-dihydroxyvitamin D3 Ki to compound Ki for full length recombinant rat vitamin D receptor by scintillation counting analysis
How it was run: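 Competitive binding against radiolabeled 1α,25-(OH)2D3 at 1 nM, with Kd of 0.2 nM used in Ki derivation from dose–response curves. Duplicate runs on two separate occasions. Reported as the average ratio of 1α,25-(OH)2D3 Ki to analogue Ki.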

HL-60 = experiment: Ratio of 1alpha,25-dihydroxyvitamin D3 ED50 to compound ED50 for induction of human HL60 promyelocytes differentiation to monocytes after 4 days by NBT reduction assay; assay type: functional
How it was run: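 HL-60 promyelocyte-to-monocyte differentiation scored as percentage of cells reducing nitro blue tetrazolium. Run in duplicate, repeated twice. ED50, the concentration giving 50% maturation, taken from dose–response curves; expressed as the average ratio of 1α,25-(OH)2D3 ED50 to analogue ED50.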

Rattus norvegicus [4] = experiment: Effect on bone calcium mobilization in weanling Sprague-Dawley rat assessed as serum calcium level at 87 pmol/day administered as 4 consecutive daily doses measured 24 hrs after last dose relative to control; assay type: functional
How it was run: (§2)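 Rats switched to a 0.47% Ca diet for 1 week, then 0.02% Ca diet for 2 weeks. Dosing started in the final week on the 0.02% Ca diet: four consecutive intraperitoneal doses about 24 h apart. Blood taken from the severed neck 24 h after the last dose. Serum calcium measured as the index of bone calcium mobilization.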

Rattus norvegicus [5] = experiment: Effect on bone calcium mobilization in weanling Sprague-Dawley rat assessed as serum calcium level at 780 pmol/day administered as 4 consecutive daily doses measured 24 hrs after last dose relative to control; assay type: functional; how it was run: as §2
Rattus norvegicus [6] = experiment: Effect on bone calcium mobilization in weanling Sprague-Dawley rat assessed as serum calcium level at 7020 pmol/day administered as 4 consecutive daily doses measured 24 hrs after last dose relative to control; assay type: functional; how it was run: as §2
Rattus norvegicus [7] = experiment: Effect on intestinal calcium transport in weanling Sprague-Dawley rat assessed as increase in ratio of serosal to mucosal calcium level at 87 pmol/day administered as 4 consecutive daily doses measured 24 hrs after last dose relative to control; assay type: functional
How it was run: (§3)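 Same rats, on 0.47% Ca diet for 1 week, then 0.02% Ca for 2 weeks. Four intraperitoneal doses about 24 h apart were given during the last week. 24 h after the final dose, the first 10 cm of intestine was taken for calcium transport measurement by the everted gut sac method.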

Rattus norvegicus [8] = experiment: Effect on intestinal calcium transport in weanling Sprague-Dawley rat assessed as increase in ratio of serosal to mucosal calcium level at 780 pmol/day administered as 4 consecutive daily doses measured 24 hrs after last dose relative to control; assay type: functional; how it was run: as §3
Rattus norvegicus [9] = experiment: Effect on intestinal calcium transport in weanling Sprague-Dawley rat assessed as increase in ratio of serosal to mucosal calcium level at 7020 pmol/day administered as 4 consecutive daily doses measured 24 hrs after last dose relative to control; assay type: functional; how it was run: as §3
Rattus norvegicus [10] = experiment: Effect on bone calcium mobilization in weanling Sprague-Dawley rat assessed as serum calcium level at 32 pmol/day administered as 4 consecutive daily doses measured 24 hrs after last dose relative to control; assay type: functional; how it was run: as §2
Rattus norvegicus [11] = experiment: Effect on intestinal calcium transport in weanling Sprague-Dawley rat assessed as increase in ratio of serosal to mucosal calcium level at 32 pmol/day administered as 4 consecutive daily doses measured 24 hrs after last dose relative to control; assay type: functional; how it was run: as §3
Rattus norvegicus [12] = experiment: Effect on bone calcium mobilization in weanling Sprague-Dawley rat assessed as serum calcium level at 260 pmol/day administered as 4 consecutive daily doses measured 24 hrs after last dose relative to control; assay type: functional; how it was run: as §2
Rattus norvegicus [13] = experiment: Effect on bone calcium mobilization in weanling Sprague-Dawley rat assessed as serum calcium level at 16 pmol/day administered as 4 consecutive daily doses measured 24 hrs after last dose relative to control; assay type: functional; how it was run: as §2
Rattus norvegicus [14] = experiment: Effect on intestinal calcium transport in weanling Sprague-Dawley rat assessed as increase in ratio of serosal to mucosal calcium level at 16 pmol/day administered as 4 consecutive daily doses measured 24 hrs after last dose relative to control; assay type: functional; how it was run: as §3
Rattus norvegicus [15] = experiment: Effect on intestinal calcium transport in weanling Sprague-Dawley rat assessed as increase in ratio of serosal to mucosal calcium level at 260 pmol/day administered as 4 consecutive daily doses measured 24 hrs after last dose relative to control; assay type: functional; how it was run: as §3
Rattus norvegicus [16] = experiment: Effect on bone calcium mobilization in weanling Sprague-Dawley rat assessed as serum calcium level at 2340 pmol/day administered as 4 consecutive daily doses measured 24 hrs after last dose relative to control; assay type: functional; how it was run: as §2
Rattus norvegicus [17] = experiment: Effect on intestinal calcium transport in weanling Sprague-Dawley rat assessed as increase in ratio of serosal to mucosal calcium level at 2340 pmol/day administered as 4 consecutive daily doses measured 24 hrs after last dose relative to control; assay type: functional; how it was run: as §3

Structure (SMILES) | Ratio ED50 [1] | Activity [2] | Ratio Ki [3] | Ratio ED50 (HL-60) | Activity (Rattus norvegicus [4]) [mg/dL] | Activity (Rattus norvegicus [5]) [mg/dL] | Activity (Rattus norvegicus [6]) [mg/dL] | Ratio (Rattus norvegicus [7]) | Ratio (Rattus norvegicus [8]) | Ratio (Rattus norvegicus [9]) | Activity (Rattus norvegicus [10]) [mg/dL] | Ratio (Rattus norvegicus [11]) | Activity (Rattus norvegicus [12]) [mg/dL] | Activity (Rattus norvegicus [13]) [mg/dL] | Ratio (Rattus norvegicus [14]) | Ratio (Rattus norvegicus [15]) | Activity (Rattus norvegicus [16]) [mg/dL] | Ratio (Rattus norvegicus [17])
C=C1/C(=C\C=C2/CCC[C@]3(C)[C@@H]([C@H](C)CCCC(C)(C)O)CC[C@@H]23)C[C@@H](O)C(=C)[C@@H]1O | 1 | – | 1.4 | 0.7 | 2.2 | 5 | 7.3 | 5.1 | 5.2 | 9.2 | 1.4 | 2.4 | – | – | – | – | – | –
C=C1/C(=C\C=C2/CCC[C@]3(C)[C@@H]([C@@H](C)CCCC(C)(C)O)CC[C@@H]23)C[C@@H](O)C(=C)[C@@H]1O | 10 | Active | 1.1 | 29 | 2.8 | 5.9 | 6 | 5.4 | 9.3 | 7.3 | 1.1 | 5 | 3.4 | 0.7 | 3 | 5 | – | –
C=C1/C(=C/C=C2\CCC[C@]3(C)[C@@H]([C@H](C)CCCC(C)(C)O)CC[C@@H]23)C[C@@H](O)C(=C)[C@@H]1O | 1 | – | 2.5 | 0.4 | 0.5 | 1.3 | 2.2 | 2.1 | 1.2 | 3.2 | 0.3 | 2.3 | – | – | – | – | 2.2 | 3
C=C1[C@H](O)CC(=C/C=C2\CCC[C@]3(C)[C@@H]([C@@H](C)CCCC(C)(C)O)CC[C@@H]23)C[C@H]1O [DP001] | 29 | – | 1 | 25 | – | – | – | – | – | – | – | – | – | – | – | – | – | –

Further lines, with some results ahead:

Ratio ED50 [1] | Activity [2] | Ratio Ki [3] | Structure (SMILES) | Ratio ED50 (HL-60) | Activity (Rattus norvegicus [4]) [mg/dL] | Activity (Rattus norvegicus [5]) [mg/dL] | Activity (Rattus norvegicus [6]) [mg/dL] | Ratio (Rattus norvegicus [7]) | Ratio (Rattus norvegicus [8]) | Ratio (Rattus norvegicus [9]) | Activity (Rattus norvegicus [10]) [mg/dL] | Ratio (Rattus norvegicus [11]) | Activity (Rattus norvegicus [12]) [mg/dL] | Activity (Rattus norvegicus [13]) [mg/dL] | Ratio (Rattus norvegicus [14]) | Ratio (Rattus norvegicus [15]) | Activity (Rattus norvegicus [16]) [mg/dL] | Ratio (Rattus norvegicus [17])
0.07 | Dose-dependent effect | 0.01 | C=C1/C(=C\C=C2/CCC[C@]3(C)[C@@H]([C@H](C)CCCC(C)C)CC[C@@H]23)C[C@@H](O)C(=C)[C@@H]1O | 0.07 | 0.9 | 3.8 | 6 | 4.6 | 5.8 | 6 | – | – | – | – | – | – | – | –
– | Active | – | C=C1/C(=C\C=C2/CCC[C@]3(C)[C@@H]([C@H](C)CCCC(C)(C)O)CC[C@@H]23)C[C@@H](O)C[C@@H]1O [CALCITRIOL] | – | 0.3 | 2.1 | – | 3.1 | 1.9 | – | – | – | – | – | – | – | – | –
0.07 | Dose-dependent effect | 0.01 | C=C1/C(=C\C=C2/CCC[C@]3(C)[C@@H]([C@@H](C)CCCC(C)C)CC[C@@H]23)C[C@@H](O)C(=C)[C@@H]1O | 0.7 | 0.4 | 3.3 | 4.8 | – | – | – | – | – | – | – | – | – | – | –
5 | Active | 1.1 | C=C1/C(=C/C=C2\CCC[C@]3(C)[C@@H]([C@@H](C)CCCC(C)(C)O)CC[C@@H]23)C[C@@H](O)C(=C)[C@@H]1O | 20 | 0.6 | 4 | – | 2.9 | 4.5 | – | 0 | 0.9 | 1.2 | – | – | 2.6 | – | –
